# Test results from ChEMBL document CHEMBL5252539, “In vitro biological evaluation of new antimycobacterial salicylanilide-tuftsin conjugates” (Eur J Med Chem, 2017).
# Calls of active or inactive are those of the source. The rule behind the calls is not given here. *1 amine or outer side, *2 acyl side, *3 side chain or, on linkers, in order; H or OH if unused. Where a SMILES comes first, the peptide text is derived from it. [ ]: non-standard residue; d: D form. The star is where a group is joined. X4 = O=C(Nc1ccc(C(F)(F)F)cc1)c1cc(/C=N\OCC(=O)*)ccc1O; X1 = C/C(=N\OCC(=O)[*:2])c1ccc(N[*:1])cc1; Benzoyl(5-Br-2-OH) = O=C(c1cc(Br)ccc1O)*; Palmitoyl = CCCCCCCCCCCCCCCC(=O)*; Decanoyl = CCCCCCCCCC(=O)*
# How the values were obtained:
# [1] = tested on: Mycobacteroides abscessus; test: Antimycobacterial activity against Mycobacterium abscessus ATCC 19977 assessed as reduction in colony forming unit after 7 days by serial dilution method; type: functional, organism-based; details: time 7.0 day
# Outline: (§1)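 MIC determined in Sula semisynthetic medium, pH 6.5, 1 week incubation. Growth inhibition confirmed by plating on Löwenstein-Jensen solid medium and counting CFU. Bacteria inoculated without drug served as growth control.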
# [2] = tested on: Mycobacterium tuberculosis; test: Antimycobacterial activity against Mycobacterium tuberculosis H37Rv ATCC 27294 assessed as reduction in bacterial growth after 28 days by serial dilution method; type: functional; details: H37Rv ATCC 27294, 672 h, time 28 day
# Outline: (§2)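 Broth MIC in Sula semisynthetic medium, pH 6.5; 4-week incubation, with 21-day values […] where indicated. Drug-free inoculated bacteria served as growth control. MIC also expressed as drug content (µg/mL) = MIC (µM) × average SAL molar mass × number of SAL per conjugate / 1000.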
# [3] = Selectivity index, ratio of IC50 for cytotoxicity against mouse bone marrow derived macrophages to MIC for antimycobacterial activity against Mycobacterium tuberculosis H37Rv ATCC 27294; type: toxicity; details: read-out: Selectivity Index
# Outline: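 Murine bone marrow-derived macrophages exposed for 48 h, top concentration 100 µM. Viability read by MTT and IC50 taken from dose-response curves. SI = IC50/MIC against H37Rv.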
# [4] = tested on: Mycobacterium tuberculosis; test: […] antimycobacterial activity against Mycobacterium tuberculosis H37Rv ATCC 27294 infected in human MONO-MAC-6 cells assessed as reduction in colony forming unit at 125 uM for 6 days by colony counting based analysis; type: functional, organism-based; details: time 6.0 day
# Outline: (§3)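 MonoMac6 monolayers infected with H37Rv, then treated with compound at 125 or 250 µM for 3 days. Treatment repeated with fresh compound solution for another 3 days. Intracellular bacteria quantified as CFU against untreated infected cells.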
# [5] = Selectivity index, ratio of IC50 for cytostatic activity against human MONO-MAC-6 cells to MIC for antimycobacterial activity against Mycobacterium tuberculosis H37Rv ATCC 27294; type: toxicity, cell-based; details: read-out: Selectivity Index
# Outline: (§4)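 MTT assay on MonoMac6 or HepG2 cells after 24 h exposure, top concentration 200 µM. SI = IC50 (µM)/MIC (µM) against H37Rv from the 4-week Sula medium assay.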
# [6] = Retention time of the compound by RP-HPLC analysis; type: physicochemical
# Outline: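 Analytical RP-HPLC on a C18 column (5 μm, 100 Å, 4.6 × 150 mm). Eluent A 0.1% TFA in water, eluent B 0.1% TFA in acetonitrile-water 80:20. Gradient 0% B for 5 min, to 60% B at 15 min, to 100% B at 25 min. Flow 1 mL/min, detection at 220 nm.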
# [7] = Cytotoxicity against mouse bone marrow derived macrophages assessed as reduction in cell viability incubated for 48 hrs by MTT assay; type: toxicity, cell-based, Macrophage
# Outline: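 Murine bone marrow-derived macrophages exposed for 48 h, viability by MTT. Highest concentration tested 100 µM. IC50 taken from dose-response curves.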
# [8] = Selectivity index, ratio of IC50 for cytostatic activity against human HepG2 cells to MIC for antimycobacterial activity against Mycobacterium tuberculosis H37Rv ATCC 27294; type: toxicity, cell-based; details: read-out: Selectivity Index; outline: as §4
# HepG2 = test: Cytostatic activity against human HepG2 cells assessed as reduction in cell viability incubated for 24 hrs by MTT assay; type: functional, cell-based; details: HepG2, 24 h
# Outline: (§5)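 MTT viability assay after 24 h exposure of MonoMac6 human monocytic cells or HepG2 human hepatocellular carcinoma cells. Top concentration 200 μM. IC50 taken from dose-response curves as the concentration reducing viability to 50% of maximal.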
# [9] = Stability in rat liver lysosomal homogenate assessed as drug degradation at 50 uM and measured upto 24 hrs by HPLC-MS analysis; type: ADME, subcellular, Lysosome; details: tissue homogenate
# Outline: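 Conjugates incubated in rat liver lysosomal homogenate. Reaction mixtures sampled at 5 min, 1 h, 2 h, 4 h, 8 h and 24 h and analysed by HPLC-MS (chromatograms and mass spectra) to identify intact conjugate, fragments and cleavage sites.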
# [10] = tested on: Mycobacteroides abscessus; test: Antimycobacterial activity against Mycobacterium abscessus ATCC 19977 assessed as reduction in bacterial growth after 7 days by serial dilution method; type: functional; details: ATCC 19977, 168 h, time 7 day; outline: as §1
# MONO-MAC-6 = test: Cytostatic activity against human MONO-MAC-6 cells assessed as reduction in cell viability incubated for 24 hrs by MTT assay; type: functional, cell-based; details: MONO-MAC-6, 24 h; outline: as §5
# [11] = tested on: Mycobacterium tuberculosis; test: […] antimycobacterial activity against Mycobacterium tuberculosis H37Rv ATCC 27294 infected in human MONO-MAC-6 cells assessed as reduction in colony forming unit at 250 uM for 6 days by colony counting based analysis; type: functional, organism-based; details: time 6.0 day; outline: as §3
# [12] = tested on: Mycobacterium tuberculosis; test: Antimycobacterial activity against Mycobacterium tuberculosis H37Rv ATCC 27294 assessed as reduction in colony forming unit after 28 days by serial dilution method; type: functional, organism-based; details: time 28.0 day
# Outline: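 After the 4-week MIC incubation in Sula semisynthetic medium (pH 6.5), growth inhibition confirmed by plating on Löwenstein-Jensen solid medium and counting colony forming units.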
# [13] = tested on: Mycobacterium tuberculosis; test: Antimycobacterial activity against Mycobacterium tuberculosis H37Rv ATCC 27294 assessed as reduction in bacterial growth after 21 days by serial dilution method; type: functional; details: H37Rv ATCC 27294, 504 h, time 21 day; outline: as §2
SMILES,Activity [1],MIC [2],selectivity ratio [3],Activity [4],selectivity ratio [5],Retention_time [6],IC50 at 48 h [7],selectivity ratio [8],IC50 (HepG2),Stability [9],MIC [10],IC50 (MONO-MAC-6),Activity [11],Activity [12],MIC [13]
C/C(=N\OCC(=O)N[C@H](C(=O)N[C@@H](CCCCN)C(=O)N1CCC[C@H]1C(=O)N[C@@H](CCCCN)C(=O)NCC(N)=O)[C@@H](C)O)c1ccc(NC(=O)c2cc(Br)ccc2O)cc1 ({Benzoyl(5-Br-2-OH)}-[X1]TKPKG-NH2),Active,21.8 µM,4.6,Active,> 9.2,15.6 min,> 100 µM,> 9.2,> 200 µM,Unstable,174 µM,> 200 µM,Active,Active,–
CC(=O)c1ccc(NC(=O)c2cc(Br)ccc2O)cc1,Active,7.5 µM,10.2,–,2.5,–,76.5 µM,2.1,15.9 µM,–,59.8 µM,18.6 µM,–,Active,–
CCCCCCCCCC(=O)NCCCC[C@H](NC(=O)[C@@H]1CCCN1C(=O)[C@H](CCCCN)NC(=O)[C@@H](NC(=O)CO/N=C(\C)c1ccc(NC(=O)c2cc(Br)ccc2O)cc1)[C@@H](C)O)C(=O)NCC(N)=O ({Benzoyl(5-Br-2-OH)}-[X1]TKPK(Decanoyl)G-NH2),Active,–,–,Active,0.4,–,–,0.3,55.8 µM,Unstable,186 µM,72.6 µM,Active,Active,186 µM
C[C@@H](O)[C@H](NC(=O)CNC(=O)[C@H](CCCCN)NC(=O)[C@@H]1CCCN1C(=O)[C@H](CCCCN)NC(=O)[C@@H](NC(=O)CNC(=O)[C@H](CCCCN)NC(=O)[C@@H]1CCCN1C(=O)[C@H](CCCCN)NC(=O)[C@@H](NC(=O)CNC(=O)[C@H](CCCCN)NC(=O)[C@@H]1CCCN1C(=O)[C@H](CCCCN)NC(=O)[C@@H](NC(=O)CO/N=C\c1ccc(O)c(C(=O)Nc2ccc(C(F)(F)F)cc2)c1)[C@@H](C)O)[C@@H](C)O)[C@@H](C)O)C(=O)N[C@@H](CCCCN)C(=O)N1CCC[C@H]1C(=O)N[C@@H](CCCCN)C(=O)NCC(N)=O (X4-TKPKGTKPKGTKPKGTKPKG-NH2),Active,–,–,Active,> 2.4,–,–,> 2.4,> 200 µM,–,41.2 µM,> 200 µM,Active,Active,82.4 µM
CCCCCCCCCCCCCCCC(=O)NCCCC[C@H](NC(=O)[C@@H]1CCCN1C(=O)[C@H](CCCCN)NC(=O)[C@@H](NC(=O)CO/N=C(\C)c1ccc(NC(=O)c2cc(Br)ccc2O)cc1)[C@@H](C)O)C(=O)NCC(=O)N[C@H](C(=O)N[C@@H](CCCCN)C(=O)N1CCC[C@H]1C(=O)N[C@@H](CCCCN)C(=O)NCC(=O)N[C@H](C(=O)N[C@@H](CCCCN)C(=O)N1CCC[C@H]1C(=O)N[C@@H](CCCCN)C(=O)NCC(=O)N[C@H](C(=O)N[C@@H](CCCCN)C(=O)N1CCC[C@H]1C(=O)N[C@@H](CCCCN)C(=O)NCC(N)=O)[C@@H](C)O)[C@@H](C)O)[C@@H](C)O ({Benzoyl(5-Br-2-OH)}-[X1]TKPK(Palmitoyl)GTKPKGTKPKGTKPKG-NH2),Active,92.9 µM,0.2,Active,0.2,18.4 min,20.4 µM,0.4,37.6 µM,Unstable,74.3 µM,16.5 µM,Active,Active,–
CCCCCCCCCCCCCCCC(=O)NCCCC[C@H](NC(=O)[C@@H]1CCCN1C(=O)[C@H](CCCCN)NC(=O)[C@@H](NC(=O)CNC(=O)[C@H](CCCCN)NC(=O)[C@@H]1CCCN1C(=O)[C@H](CCCCN)NC(=O)[C@@H](NC(=O)CNC(=O)[C@H](CCCCN)NC(=O)[C@@H]1CCCN1C(=O)[C@H](CCCCN)NC(=O)[C@@H](NC(=O)CO/N=C(\C)c1ccc(NC(=O)c2cc(Br)ccc2O)cc1)[C@@H](C)O)[C@@H](C)O)[C@@H](C)O)C(=O)NCC(=O)N[C@H](C(=O)N[C@@H](CCCCN)C(=O)N1CCC[C@H]1C(=O)N[C@@H](CCCCN)C(=O)NCC(N)=O)[C@@H](C)O ({Benzoyl(5-Br-2-OH)}-[X1]TKPKGTKPKGTKPK(Palmitoyl)GTKPKG-NH2),Active,–,–,Active,0.3,17.3 min,–,0.5,40.4 µM,Unstable,74.3 µM,20.9 µM,Active,Active,74.3 µM
C/C(=N\OCC(=O)NCC(=O)N[C@@H](Cc1ccccc1)C(=O)N[C@@H](CC(C)C)C(=O)NCC(=O)N[C@H](C(=O)N[C@@H](CCCCN)C(=O)N1CCC[C@H]1C(=O)N[C@@H](CCCCN)C(=O)NCC(=O)N[C@H](C(=O)N[C@@H](CCCCN)C(=O)N1CCC[C@H]1C(=O)N[C@@H](CCCCN)C(=O)NCC(=O)N[C@H](C(=O)N[C@@H](CCCCN)C(=O)N1CCC[C@H]1C(=O)N[C@@H](CCCCN)C(=O)NCC(=O)N[C@H](C(=O)N[C@@H](CCCCN)C(=O)N1CCC[C@H]1C(=O)N[C@@H](CCCCN)C(=O)NCC(N)=O)[C@@H](C)O)[C@@H](C)O)[C@@H](C)O)[C@@H](C)O)c1ccc(NC(=O)c2cc(Br)ccc2O)cc1,–,–,0.7,–,0.6,15.7 min,92.1 µM,0.8,112 µM,Unstable,–,86.6 µM,–,–,–
CCCCCCCCCCCCCCCC(=O)NCCCC[C@H](NC(=O)[C@@H]1CCCN1C(=O)[C@H](CCCCN)NC(=O)[C@@H](NC(=O)CO/N=C(\C)c1ccc(NC(=O)c2cc(Br)ccc2O)cc1)[C@@H](C)O)C(=O)NCC(N)=O ({Benzoyl(5-Br-2-OH)}-[X1]TKPK(Palmitoyl)G-NH2),Active,–,–,Active,0.3,–,–,0.1,23.2 µM,Unstable,173 µM,53.8 µM,Active,Active,173 µM
